Test system: OVCAR-5
Assay: Growth inhibition of human OVCAR5 cells at 10 uM after 48 hrs by coulter counter analysis
Format: functional
Conditions: OVCAR-5, 48 h, read-out: GI
Procedure, shortened: (§1)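 Single-dose NCI 60-line panel screen of test compounds. Cells grown in RPMI 1640 with 10% FBS. Compounds dissolved in DMSO, then diluted in phosphate buffer saline (final DMSO below 1%). Wells run in duplicate at 6 × 10⁴ cells/ml. Controls held PBS and DMSO at matching dilutions. Incubation 48 h at 37 °C under humidified 5% CO2. Cells diluted tenfold in saline and counted by Coulter counter. Percent growth inhibition taken from mean-graph of treated-cell growth.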

Row | SMILES | inhibition of growth at 10 µM
1 | CCOC(=O)c1sc(NC(=O)CCN2CCOCC2)nc1C | < 10%

Test system: SK-MEL-5
Assay: Growth inhibition of human SK-MEL-5 cells at 10 uM after 48 hrs by coulter counter analysis
Format: functional
Conditions: SK-MEL-5, 48 h, read-out: GI
Procedure, shortened: as §1

Row | SMILES | inhibition of growth at 10 µM
2 | CCOC(=O)c1sc(NC(=O)CCN2CCOCC2)nc1C | < 10%

Test system: MDA-MB-231
Assay: Growth inhibition of human MDA-MB-231 cells at 10 uM after 48 hrs by coulter counter analysis
Format: functional
Conditions: MDA-MB-231, 48 h, read-out: GI
Procedure, shortened: as §1

Row | SMILES | inhibition of growth at 10 µM
3 | CCOC(=O)c1sc(NC(=O)CCN2CCOCC2)nc1C | < 10%

Test system: SF-295
Assay: Growth inhibition of human SF295 cells at 10 uM after 48 hrs by coulter counter analysis
Format: functional
Conditions: SF-295, 48 h, read-out: GI
Procedure, shortened: as §1

Row | SMILES | inhibition of growth at 10 µM
4 | CCOC(=O)c1sc(NC(=O)CCN2CCOCC2)nc1C | < 10%

Test system: NCI-H322M
Assay: Growth inhibition of human NCI-H322M cells at 10 uM after 48 hrs by coulter counter analysis
Format: functional
Conditions: read-out: GI
Procedure, shortened: as §1

Row | SMILES | inhibition of growth at 10 µM
5 | CCOC(=O)c1sc(NC(=O)CCN2CCOCC2)nc1C | < 10%

Test system: MDA-MB-468
Assay: Growth inhibition of human MDA-MB-468 cells at 10 uM after 48 hrs by coulter counter analysis
Format: functional
Conditions: MDA-MB-468, 48 h, read-out: GI
Procedure, shortened: as §1

Row | SMILES | inhibition of growth at 10 µM
6 | CCOC(=O)c1sc(NC(=O)CCN2CCOCC2)nc1C | < 10%

Test system: LOX IMVI
Assay: Growth inhibition of human LOXIMVI cells at 10 uM after 48 hrs by coulter counter analysis
Format: functional
Conditions: read-out: GI
Procedure, shortened: as §1

Row | SMILES | inhibition of growth at 10 µM
7 | CCOC(=O)c1sc(NC(=O)CCN2CCOCC2)nc1C | < 10%

Test system: Malme-3M
Assay: Growth inhibition of human MALME-3M cells at 10 uM after 48 hrs by coulter counter analysis
Format: functional
Conditions: read-out: GI
Procedure, shortened: as §1

Row | SMILES | inhibition of growth at 10 µM
8 | CCOC(=O)c1sc(NC(=O)CCN2CCOCC2)nc1C | < 10%

Test system: SN12C
Assay: Growth inhibition of human SN12C cells at 10 uM after 48 hrs by coulter counter analysis
Format: functional
Conditions: read-out: GI
Procedure, shortened: as §1

Row | SMILES | inhibition of growth at 10 µM
9 | CCOC(=O)c1sc(NC(=O)CCN2CCOCC2)nc1C | < 10%

Test system: KM12
Assay: Growth inhibition of human KM12 cells at 10 uM after 48 hrs by coulter counter analysis
Format: functional
Conditions: KM12, 48 h, read-out: GI
Procedure, shortened: as §1

Row | SMILES | inhibition of growth at 10 µM
10 | CCOC(=O)c1sc(NC(=O)CCN2CCOCC2)nc1C | < 10%

Test system: not listed separately
Assay: Growth inhibition of human NCI-ADR-RES cells at 10 uM after 48 hrs by coulter counter analysis
Format: functional
Conditions: read-out: GI
Procedure, shortened: as §1

Row | SMILES | inhibition of growth at 10 µM
11 | CCOC(=O)c1sc(NC(=O)CCN2CCOCC2)nc1C | < 10%

Test system: ACHN
Assay: Growth inhibition of human ACHN cells at 10 uM after 48 hrs by coulter counter analysis
Format: functional
Conditions: read-out: GI
Procedure, shortened: as §1

Row | SMILES | inhibition of growth at 10 µM
12 | CCOC(=O)c1sc(NC(=O)CCN2CCOCC2)nc1C | < 10%

Test system: not listed separately
Assay: Growth inhibition of human Hs 578T cells at 10 uM after 48 hrs by coulter counter analysis
Format: functional
Conditions: read-out: GI
Procedure, shortened: as §1

Row | SMILES | inhibition of growth at 10 µM
13 | CCOC(=O)c1sc(NC(=O)CCN2CCOCC2)nc1C | < 10%

Test system: OVCAR-8
Assay: Growth inhibition of human OVCAR8 cells at 10 uM after 48 hrs by coulter counter analysis
Format: functional
Conditions: OVCAR-8, 48 h, read-out: GI
Procedure, shortened: as §1

Row | SMILES | inhibition of growth at 10 µM
14 | CCOC(=O)c1sc(NC(=O)CCN2CCOCC2)nc1C | < 10%

Test system: SW-620
Assay: Growth inhibition of human SW620 cells at 10 uM after 48 hrs by coulter counter analysis
Format: functional
Conditions: SW-620, 48 h, read-out: GI
Procedure, shortened: (§2)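 Single-dose screen in the NCI 60 cell line panel. Cells grown in RPMI 1640 with 10% FBS. Compounds dissolved in DMSO and diluted in phosphate buffered saline, final DMSO under 1%. Duplicate wells seeded from culture at 6 × 10⁴ cells/ml. Incubated 48 h at 37 °C, humidified, 5% CO2. Cells diluted tenfold in saline and Coulter-counted. Percent growth inhibition computed against PBS/DMSO controls.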

Row | SMILES | inhibition of growth at 10 µM
15 | CCOC(=O)c1sc(NC(=O)CCN2CCOCC2)nc1C | < 10%

Test system: MDA-MB-435
Assay: Growth inhibition of human MDA-MB-435 cells at 10 uM after 48 hrs by coulter counter analysis
Format: functional
Conditions: MDA-MB-435, 48 h, read-out: GI
Procedure, shortened: as §1

Row | SMILES | inhibition of growth at 10 µM
16 | CCOC(=O)c1sc(NC(=O)CCN2CCOCC2)nc1C | < 10%

Test system: UO-31
Assay: Growth inhibition of human UO31 cells at 10 uM after 48 hrs by coulter counter analysis
Format: functional
Conditions: UO-31, 48 h, read-out: GI
Procedure, shortened: as §2

Row | SMILES | inhibition of growth at 10 µM
17 | CCOC(=O)c1sc(NC(=O)CCN2CCOCC2)nc1C | 10.6%

Test system: COLO 205
Assay: Growth inhibition of human COLO205 cells at 10 uM after 48 hrs by coulter counter analysis
Format: functional
Conditions: COLO 205, 48 h, read-out: GI
Procedure, shortened: as §1

Row | SMILES | inhibition of growth at 10 µM
18 | CCOC(=O)c1sc(NC(=O)CCN2CCOCC2)nc1C | < 10%

Test system: NCI-H522
Assay: Growth inhibition of human NCI-H522 cells at 10 uM after 48 hrs by coulter counter analysis
Format: functional
Conditions: NCI-H522, 48 h, read-out: GI
Procedure, shortened: as §1

Row | SMILES | inhibition of growth at 10 µM
19 | CCOC(=O)c1sc(NC(=O)CCN2CCOCC2)nc1C | < 10%

Test system: HCC 2998
Assay: Growth inhibition of human HCC2998 cells at 10 uM after 48 hrs by coulter counter analysis
Format: functional
Conditions: HCC 2998, 48 h, read-out: GI
Procedure, shortened: as §1

Row | SMILES | inhibition of growth at 10 µM
20 | CCOC(=O)c1sc(NC(=O)CCN2CCOCC2)nc1C | < 10%

Test system: SK-MEL-2
Assay: Growth inhibition of human SK-MEL-2 cells at 10 uM after 48 hrs by coulter counter analysis
Format: functional
Conditions: SK-MEL-2, 48 h, read-out: GI
Procedure, shortened: as §1

Row | SMILES | inhibition of growth at 10 µM
21 | CCOC(=O)c1sc(NC(=O)CCN2CCOCC2)nc1C | < 10%

Test system: OVCAR-3
Assay: Growth inhibition of human OVCAR3 cells at 10 uM after 48 hrs by coulter counter analysis
Format: functional
Conditions: OVCAR-3, 48 h, read-out: GI
Procedure, shortened: as §1

Row | SMILES | inhibition of growth at 10 µM
22 | CCOC(=O)c1sc(NC(=O)CCN2CCOCC2)nc1C | < 10%

Test system: NCI-H226
Assay: Growth inhibition of human NCI-H226 cells at 10 uM after 48 hrs by coulter counter analysis
Format: functional
Conditions: NCI-H226, 48 h, read-out: GI
Procedure, shortened: as §1

Row | SMILES | inhibition of growth at 10 µM
23 | CCOC(=O)c1sc(NC(=O)CCN2CCOCC2)nc1C | < 10%

Test system: RPMI-8226
Assay: Growth inhibition of human RPMI8226 cells at 10 uM after 48 hrs by coulter counter analysis
Format: functional
Conditions: RPMI-8226, 48 h, read-out: GI
Procedure, shortened: as §1

Row | SMILES | inhibition of growth at 10 µM
24 | CCOC(=O)c1sc(NC(=O)CCN2CCOCC2)nc1C | < 10%

Test system: BT-549
Assay: Growth inhibition of human BT549 cells at 10 uM after 48 hrs by coulter counter analysis
Format: functional
Conditions: BT-549, 48 h, read-out: GI
Procedure, shortened: as §1

Row | SMILES | inhibition of growth at 10 µM
25 | CCOC(=O)c1sc(NC(=O)CCN2CCOCC2)nc1C | < 10%

Test system: SF-539
Assay: Growth inhibition of human SF539 cells at 10 uM after 48 hrs by coulter counter analysis
Format: functional
Conditions: SF-539, 48 h, read-out: GI
Procedure, shortened: as §1

Row | SMILES | inhibition of growth at 10 µM
26 | CCOC(=O)c1sc(NC(=O)CCN2CCOCC2)nc1C | < 10%

Test system: M14
Assay: Growth inhibition of human M14 cells at 10 uM after 48 hrs by coulter counter analysis
Format: functional
Conditions: M14, 48 h, read-out: GI
Procedure, shortened: as §1

Row | SMILES | inhibition of growth at 10 µM
27 | CCOC(=O)c1sc(NC(=O)CCN2CCOCC2)nc1C | < 10%

Test system: SR
Assay: Growth inhibition of human SR cells at 10 uM after 48 hrs by coulter counter analysis
Format: functional
Conditions: read-out: GI
Procedure, shortened: as §2

Row | SMILES | inhibition of growth at 10 µM
28 | CCOC(=O)c1sc(NC(=O)CCN2CCOCC2)nc1C | < 10%

Test system: HOP-92
Assay: Growth inhibition of human HOP92 cells at 10 uM after 48 hrs by coulter counter analysis
Format: functional
Conditions: HOP-92, 48 h, read-out: GI
Procedure, shortened: as §1

Row | SMILES | inhibition of growth at 10 µM
29 | CCOC(=O)c1sc(NC(=O)CCN2CCOCC2)nc1C | 21.9%

Test system: HCT-15
Assay: Growth inhibition of human HCT15 cells at 10 uM after 48 hrs by coulter counter analysis
Format: functional
Conditions: HCT-15, 48 h, read-out: GI
Procedure, shortened: as §1

Row | SMILES | inhibition of growth at 10 µM
30 | CCOC(=O)c1sc(NC(=O)CCN2CCOCC2)nc1C | < 10%

Test system: UACC-62
Assay: Growth inhibition of human UACC62 cells at 10 uM after 48 hrs by coulter counter analysis
Format: functional
Conditions: UACC-62, 48 h, read-out: GI
Procedure, shortened: as §2

Row | SMILES | inhibition of growth at 10 µM
31 | CCOC(=O)c1sc(NC(=O)CCN2CCOCC2)nc1C | < 10%

Test system: IGROV-1
Assay: Growth inhibition of human IGROV1 cells at 10 uM after 48 hrs by coulter counter analysis
Format: functional
Conditions: IGROV-1, 48 h, read-out: GI
Procedure, shortened: as §1

Row | SMILES | inhibition of growth at 10 µM
32 | CCOC(=O)c1sc(NC(=O)CCN2CCOCC2)nc1C | < 10%

Test system: OVCAR-4
Assay: Growth inhibition of human OVCAR4 cells at 10 uM after 48 hrs by coulter counter analysis
Format: functional
Conditions: OVCAR-4, 48 h, read-out: GI
Procedure, shortened: as §1

Row | SMILES | inhibition of growth at 10 µM
33 | CCOC(=O)c1sc(NC(=O)CCN2CCOCC2)nc1C | < 10%

Test system: T47D
Assay: Growth inhibition of human T47D cells at 10 uM after 48 hrs by coulter counter analysis
Format: functional
Conditions: read-out: GI
Procedure, shortened: as §2

Row | SMILES | inhibition of growth at 10 µM
34 | CCOC(=O)c1sc(NC(=O)CCN2CCOCC2)nc1C | < 10%

Test system: MCF7
Assay: Growth inhibition of human MCF7 cells at 10 uM after 48 hrs by coulter counter analysis
Format: functional
Conditions: MCF7, 48 h, read-out: GI
Procedure, shortened: as §1

Row | SMILES | inhibition of growth at 10 µM
35 | CCOC(=O)c1sc(NC(=O)CCN2CCOCC2)nc1C | < 10%

Test system: SF-268
Assay: Growth inhibition of human SF268 cells at 10 uM after 48 hrs by coulter counter analysis
Format: functional
Conditions: SF-268, 48 h, read-out: GI
Procedure, shortened: as §1

Row | SMILES | inhibition of growth at 10 µM
36 | CCOC(=O)c1sc(NC(=O)CCN2CCOCC2)nc1C | < 10%
